# Assays:
# [1] = biological target: T1, Protein mono-ADP-ribosyltransferase PARP3 (Homo sapiens) (UniProt Q9Y6F1); test: Inhibition of human recombinant PARP3 at 10 uM incubated for 1 hr using NAD+, biotinylated NAD+ and activated DNA by luminescence based assay
# T1 sequence (whole entry): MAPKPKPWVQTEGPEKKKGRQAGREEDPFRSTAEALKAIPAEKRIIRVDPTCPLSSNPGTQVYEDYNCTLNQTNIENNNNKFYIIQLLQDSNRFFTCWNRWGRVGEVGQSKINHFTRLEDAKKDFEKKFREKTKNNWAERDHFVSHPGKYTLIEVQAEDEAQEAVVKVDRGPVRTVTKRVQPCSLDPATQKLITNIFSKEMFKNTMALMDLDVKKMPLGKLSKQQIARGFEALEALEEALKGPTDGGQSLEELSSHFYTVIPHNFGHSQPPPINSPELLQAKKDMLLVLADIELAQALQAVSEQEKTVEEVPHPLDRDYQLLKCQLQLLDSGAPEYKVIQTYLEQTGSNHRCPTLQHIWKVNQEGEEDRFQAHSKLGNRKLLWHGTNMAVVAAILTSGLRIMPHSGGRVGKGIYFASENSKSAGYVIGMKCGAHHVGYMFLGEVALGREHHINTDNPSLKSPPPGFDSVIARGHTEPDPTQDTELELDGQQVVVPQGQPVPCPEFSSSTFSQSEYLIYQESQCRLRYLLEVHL
# Procedure, shortened: (§1)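 Recombinant PARP enzyme reactions were run in duplicate for 1 h at rt on histone-coated plates in Tris·HCl pH 8.0 buffer with NAD+, biotinylated NAD+ and activated DNA. Detection used streptavidin-HRP for 30 min at rt, then a chemiluminescent developer. % inhibition = 100 − % activity, scaled between the no-compound (100%) and no-enzyme (0%) signals.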
# [2] = biological target: T2, Protein mono-ADP-ribosyltransferase TIPARP (Homo sapiens) (UniProt Q7Z3E1); test: Inhibition of human recombinant PARP7 at 10 uM incubated for 1 hr using NAD+, biotinylated NAD+ and activated DNA by luminescence based assay; procedure, shortened: as §1
# T2 sequence (whole entry): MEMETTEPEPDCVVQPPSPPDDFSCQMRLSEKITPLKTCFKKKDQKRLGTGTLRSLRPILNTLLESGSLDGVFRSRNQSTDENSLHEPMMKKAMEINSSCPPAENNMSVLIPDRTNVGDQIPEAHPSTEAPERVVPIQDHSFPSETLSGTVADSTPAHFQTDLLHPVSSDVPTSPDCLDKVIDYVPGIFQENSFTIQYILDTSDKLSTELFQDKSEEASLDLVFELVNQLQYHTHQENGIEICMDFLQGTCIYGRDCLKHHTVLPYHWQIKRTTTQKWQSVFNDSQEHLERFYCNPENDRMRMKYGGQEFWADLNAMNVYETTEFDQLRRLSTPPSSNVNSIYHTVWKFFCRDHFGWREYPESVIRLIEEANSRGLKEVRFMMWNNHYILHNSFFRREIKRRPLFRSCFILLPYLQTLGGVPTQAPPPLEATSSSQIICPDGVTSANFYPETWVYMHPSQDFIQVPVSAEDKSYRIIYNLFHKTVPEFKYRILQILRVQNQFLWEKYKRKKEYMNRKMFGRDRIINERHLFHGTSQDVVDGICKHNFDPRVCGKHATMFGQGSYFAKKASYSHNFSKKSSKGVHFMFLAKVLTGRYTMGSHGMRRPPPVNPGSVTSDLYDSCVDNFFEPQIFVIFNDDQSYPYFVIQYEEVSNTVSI
# [3] = biological target: T3, Protein mono-ADP-ribosyltransferase PARP8 (Homo sapiens) (UniProt Q8N3A8); test: Inhibition of human recombinant PARP8 at 10 uM incubated for 1 hr using NAD+, biotinylated NAD+ and activated DNA by luminescence based assay; procedure, shortened: as §1
# T3 sequence (whole entry): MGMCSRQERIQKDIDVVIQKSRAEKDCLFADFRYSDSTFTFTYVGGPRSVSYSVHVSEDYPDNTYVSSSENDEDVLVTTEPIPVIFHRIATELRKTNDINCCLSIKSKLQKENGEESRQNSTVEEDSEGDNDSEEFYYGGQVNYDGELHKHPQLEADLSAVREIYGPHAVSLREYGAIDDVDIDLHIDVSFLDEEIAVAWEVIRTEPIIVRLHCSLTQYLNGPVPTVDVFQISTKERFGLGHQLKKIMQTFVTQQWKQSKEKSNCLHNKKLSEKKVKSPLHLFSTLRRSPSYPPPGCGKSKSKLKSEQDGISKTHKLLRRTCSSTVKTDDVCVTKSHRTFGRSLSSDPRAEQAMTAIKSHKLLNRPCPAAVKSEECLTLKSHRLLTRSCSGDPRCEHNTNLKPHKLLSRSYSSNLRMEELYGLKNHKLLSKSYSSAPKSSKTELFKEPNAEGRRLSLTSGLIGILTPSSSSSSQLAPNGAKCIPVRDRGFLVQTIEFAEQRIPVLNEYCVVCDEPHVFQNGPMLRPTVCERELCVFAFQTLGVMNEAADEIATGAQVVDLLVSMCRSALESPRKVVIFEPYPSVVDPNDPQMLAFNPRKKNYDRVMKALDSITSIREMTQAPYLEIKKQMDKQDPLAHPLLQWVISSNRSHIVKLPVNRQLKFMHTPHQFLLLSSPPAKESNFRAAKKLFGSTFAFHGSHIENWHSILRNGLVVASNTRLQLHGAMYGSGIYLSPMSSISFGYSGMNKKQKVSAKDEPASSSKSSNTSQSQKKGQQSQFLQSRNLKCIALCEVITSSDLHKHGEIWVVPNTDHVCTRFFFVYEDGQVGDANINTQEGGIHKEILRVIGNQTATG
smiles,measurement,setting,value
CC(C)(C)c1ccc(-c2nc3c(sc4ccccc43)c(=O)[nH]2)cc1,inhibition,[1],1%
same,inhibition,[2],7%
same,inhibition,[3],3%

# Reference: ChEMBL document CHEMBL3351316, “Scaffold hopping approach on the route to selective tankyrase inhibitors” (Eur J Med Chem, 2014)
